In ChEMBL document CHEMBL2311469, “Development of new cathepsin B inhibitors: combining bioisosteric replacements and structure-based design to explore the structure-activity relationships of nitroxoline derivatives” (J Med Chem, 2013) one finds Ki, Ratio Ki and inhibition data, which are given here for 33 compounds.

Active and inactive are the calls of the source. The rule behind the calls is not given here.

Assay [1] concerns the target T1, Pro-cathepsin H (Homo sapiens, UniProt P09668).
T1 sequence (P09668 whole entry): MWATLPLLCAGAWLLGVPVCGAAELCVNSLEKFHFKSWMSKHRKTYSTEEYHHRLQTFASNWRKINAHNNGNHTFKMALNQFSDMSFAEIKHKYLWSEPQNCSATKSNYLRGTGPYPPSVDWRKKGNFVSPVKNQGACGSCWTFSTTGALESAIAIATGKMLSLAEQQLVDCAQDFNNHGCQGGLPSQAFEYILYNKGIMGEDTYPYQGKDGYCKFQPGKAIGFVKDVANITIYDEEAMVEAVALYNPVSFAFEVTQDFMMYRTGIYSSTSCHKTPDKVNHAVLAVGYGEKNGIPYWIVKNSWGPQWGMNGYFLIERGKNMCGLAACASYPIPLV
Briefly: Noncompetitive inhibition of human liver cathepsin H endopeptidase activity using R-AMC substrate assessed as inhibition constant for enzyme-inhibitor complex. Put shortly: (§1)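 Native catH isolated from human liver was preactivated for 5 min at 37 °C in 100 mM phosphate pH 6.8 with 0.1% PEG 8000, 5 mM DTT and 1.5 mM EDTA. Arg-AMC was used at 20, 80 and 160 μM, with inhibitor at 0–200 μM (seven levels) and 5% DMSO. […] Run twice in duplicate.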

For assay [2], the species on record is Homo sapiens. Briefly: Selectivity ratio of Ki for human liver cathepsin H to Ki for human recombinant cathepsin B.
For assay [3], the target named is T2, Cathepsin B (Homo sapiens, UniProt P07858). The experiment in a line: Mixed inhibition of human recombinant cathepsin B endopeptidase activity using Z-Arg-Arg-AMC substrate assessed as inhibition constant for enzyme-substrate-inhibitor complex.
In assay [4] the target is T2, Cathepsin B. Briefly: Noncompetitive inhibition of human recombinant cathepsin B exopeptidase activity using Abz-Gly-Ile-Val-Arg-Ala-Lys(Dnp)-OH substrate. The method, boiled down: (§2)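 Human recombinant catB, preactivated 5 min at 37 °C in assay buffer containing 0.1% PEG 8000, 5 mM DTT and 1.5 mM EDTA. […] Exopeptidase: 60 mM acetate pH 5.0, Abz-GIVRAK(Dnp)-OH 1/3/6 μM (Km 6.3 μM). Inhibitor 0–200 μM, 5% DMSO, 37 °C, fluorescence rate; two runs in duplicate.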

Assay [5] addresses T2, Cathepsin B. Briefly: Mixed inhibition of human recombinant cathepsin B […] assessed as inhibition constant for enzyme-inhibitor complex.
In assay [6] the target is Procathepsin L (Homo sapiens, UniProt P07711). The experiment in a line: Competitive inhibition of human recombinant cathepsin L endopeptidase activity using Z-FR-AMC substrate expressed in Escherichia coli assessed as inhibition constant for enzyme-inhibitor complex. The method, boiled down:
(§3)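 Ki from rates at three substrate levels with inhibitor at 0, 20, 40, 60, 80, 100 and 200 μM. Enzymes were preactivated 5 min at 37 °C. CatL (recombinant, E. coli): 100 mM acetate pH 5.5, Z-Phe-Arg-AMC 0.5/1/4 μM. CatH (native, human liver): 100 mM phosphate pH 6.8, Arg-AMC 20/80/160 μM. Buffers held 0.1% PEG 8000, 5 mM DTT and 1.5 mM EDTA, plus 5% DMSO. Two runs in duplicate.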

Assay [7] is filed under the species Homo sapiens. Briefly: Selectivity ratio of Ki for human recombinant cathepsin L to Ki for human recombinant cathepsin B.
Assay [8] concerns the target T1, Pro-cathepsin H. Briefly: Noncompetitive inhibition of human liver cathepsin H endopeptidase activity using R-AMC substrate assessed as inhibition constant for enzyme-substrate-inhibitor complex. Put shortly:
as §1

The target in assay [9] is T2, Cathepsin B. Briefly: Inhibition of human recombinant cathepsin B endopeptidase activity using Z-Arg-Arg-AMC substrate.
The target in assay [10] is T2, Cathepsin B. The experiment in a line: Inhibition of human recombinant cathepsin B exopeptidase activity using Abz-Gly-Ile-Val-Arg-Ala-Lys(Dnp)-OH substrate.
For assay [11], the target named is T2, Cathepsin B. The experiment in a line: Competitive inhibition of human recombinant cathepsin B exopeptidase activity using Abz-Gly-Ile-Val-Arg-Ala-Lys(Dnp)-OH substrate assessed as inhibition constant for enzyme-inhibitor complex. Put shortly:
as §2

For assay [12], the target named is T2, Cathepsin B. Briefly: Uncompetitive inhibition of human recombinant […] assessed as inhibition constant for enzyme-substrate-inhibitor complex.
The target of assay [13] is T1, Pro-cathepsin H. The experiment in a line: Uncompetitive inhibition of human liver cathepsin H endopeptidase activity using R-AMC substrate assessed as inhibition constant for enzyme-substrate-inhibitor complex. Put shortly: as §3
The subject of assay [14] is MCF-10A. Briefly: Inhibition of human MCF10A neoT cell invasion expressing c-Ha-Ras oncogene at 5 uM after 30 mins relative to DMSO-treated control. Format: functional. To be noted: 72 h, in the assay text read “after 72 hrs” for “after 30 mins”. The method, boiled down:
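xCELLigence CIM-16 invasion assay. Upper chamber coated with 5 mg/mL Matrigel; lower well coated with bovine fibronectin. Compound 5 μM or 0.05% DMSO in both chambers, equilibrated 30 min at 37 °C. Then 3 × 10^4 cells seeded in serum-free medium, cell index read every 15 min for 72 h. Invasion = cell index with compound / DMSO; mean ± SD, n = 4, two experiments.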

Assay [15] deals with T2, Cathepsin B. Briefly: Mixed inhibition of human recombinant cathepsin B exopeptidase activity using Abz-Gly-Ile-Val-Arg-Ala-Lys(Dnp)-OH substrate assessed as inhibition constant for enzyme-inhibitor complex. The method, boiled down: (§4)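 Recombinant human catB was preactivated for 5 min at 37 °C in 60 mM acetate pH 5.0 with 0.1% PEG 8000, 5 mM DTT and 1.5 mM EDTA. Abz-GIVRAK(Dnp)-OH was used at 1, 3 and 6 μM (Km 6.3 μM), with inhibitor at 0–200 μM (seven levels) and 5% DMSO. […] Run twice, each in duplicate.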

Assay [16] has as its target T2, Cathepsin B. The experiment in a line: Mixed inhibition of human recombinant cathepsin B exopeptidase activity using Abz-Gly-Ile-Val-Arg-Ala-Lys(Dnp)-OH substrate assessed as inhibition constant for enzyme-substrate-inhibitor complex. The method, boiled down: as §4

Sequence of Procathepsin L (P07711 whole entry): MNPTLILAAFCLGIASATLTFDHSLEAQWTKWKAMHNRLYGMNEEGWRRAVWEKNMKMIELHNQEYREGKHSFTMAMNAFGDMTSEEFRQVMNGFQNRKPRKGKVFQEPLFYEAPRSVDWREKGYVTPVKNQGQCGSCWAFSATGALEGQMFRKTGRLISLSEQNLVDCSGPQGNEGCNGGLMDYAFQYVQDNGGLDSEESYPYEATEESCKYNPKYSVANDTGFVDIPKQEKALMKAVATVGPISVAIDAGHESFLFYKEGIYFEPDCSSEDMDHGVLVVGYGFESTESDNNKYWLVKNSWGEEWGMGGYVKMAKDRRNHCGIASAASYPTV

Broadly, the Ki is the equilibrium dissociation constant of an inhibitor or competing ligand from its target. In the case of `CC1CCN(c2ccc([N+](=O)[O-])c3cccnc23)CC1`, the Ki in assay [1] stood at 221 µM; in assay [3] it was 105 µM; in assay [4], 24 µM; in assay [5] it was 207 µM; in assay [6] it was 155 µM; in assay [8], 221 µM. In addition, the Ratio Ki was 9 in [2] and 6 in assay [7].

A word on the inhibition: it is the change of the read-out against control, counted positive when it falls. With `C#CCNc1ccc([N+](=O)[O-])c2cccnc12`, the inhibition entry in assay [9] and in assay [10] was “inactive” throughout.

As for `O=C(O)c1cc([N+](=O)[O-])c2cccnc2c1O`, the Ki in [11] stood at 221 µM; in assay [12], 117 µM.

As to `O=C(O)[C@@H]1CCCC[C@@H]1NCc1cc([N+](=O)[O-])c2cccnc2c1O`, the results for the Ki in assay [11], in assay [3] and in [5] were 250 µM, 125 µM and 181 µM, respectively.

On to `O=[N+]([O-])c1ccc(N2CCOCC2)c2ncccc12`, for which the Ki is 153 µM in assay [3], 155 µM in assay [4] and 180 µM in [5].

As for `O=[N+]([O-])c1cc(CN2CCN(Cc3cccnc3)CC2)c(O)c2ncccc12`, the Ki in [3] amounted to 171 µM; in [4], 364 µM; in [5], 311 µM.

Consider `CCOC(=O)[C@@H]1CCCC[C@@H]1NCc1cc([N+](=O)[O-])c2cccnc2c1O`, for which the results for the inhibitory constant (Ki) in assay [3], in assay [4] and in [5] were 74 µM, 130 µM and 132 µM, respectively.

Turning to `Nc1c(Br)cc([N+](=O)[O-])c2ccccc12`, the Ki in assay [12] amounted to 32 µM; in [4], 212 µM; in assay [6], 182 µM; in assay [13], 354 µM. Also, the Ratio Ki in assay [2] was 11; in [7], greater than 6.

`N#CCN(CC#N)c1ccc([N+](=O)[O-])c2ccccc12`: the inhibition result in assay [9] and in assay [10] was “inactive” each time.

Take `CN(Cc1ccccc1)c1ccc([N+](=O)[O-])c2cccnc12`: the Ki was determined as 196 µM in assay [11], 137 µM in [3] and 242 µM in [5].

On to `O=[N+]([O-])c1ccc(O)c2ccccc12`, for which the inhibitory constant (Ki) in assay [3] was determined as 84 µM; in [5] it was 373 µM. Further, the inhibition entry in [10] was “inactive”.

`CCNCc1cc([N+](=O)[O-])c2cccnc2c1O`: the Ki is 82 µM in assay [3], 136 µM in [4] and 117 µM in assay [5].

Regarding `CCCNC(=O)[C@H]1O[C@@H]1C(=O)N[C@H](C(=O)N1CCC[C@H]1C(=O)O)C(C)CC` (single isomer, unassigned), the inhibition at 5 µM in assay [14] turned out to be 48%.

For `O=[N+]([O-])c1cc([N+](=O)[O-])c2cccnc2c1O`, the inhibition constant Ki stood at 72 µM in assay [12] and 146 µM in assay [4].

On to `CN(C)c1ccc([N+](=O)[O-])c2cccnc12`, for which the inhibition entry in assay [9] and in [10] was “inactive” throughout.

Regarding `N#CCNc1ccc([N+](=O)[O-])c2ccccc12`, the inhibition entry in assay [9] and in assay [10] was “inactive” in each case.

As for `CCOC(=O)N1CCN(Cc2cc([N+](=O)[O-])c3cccnc3c2O)CC1`, the Ki in assay [3] is 87 µM; in assay [4] it was 156 µM; in assay [5], 129 µM.

On to `O=[N+]([O-])c1ccc(N2CCCC2)c2ccccc12`, for which the Ratio Ki in [2] was 7; in [7], greater than 6. Also, the inhibition constant Ki in assay [3] came to 277 µM; in assay [4], 34 µM; in assay [5] it was 170 µM; in assay [6], 245 µM; in [13], 251 µM.

Consider `CCOC(=O)C1CCN(c2ccc([N+](=O)[O-])c3cccnc23)CC1`, for which the Ki in [3] was 113 µM; in [4], 38 µM; in [5], 162 µM.

Take `C[C@@H]1CCCCN1Cc1cc([N+](=O)[O-])c2cccnc2c1O`: the Ki in assay [3] amounted to 116 µM; in assay [4], 243 µM; in assay [5], 203 µM.

With `O=[N+]([O-])c1ccc(NCc2ccccn2)c2ncccc12`, the inhibitory constant (Ki) in assay [3] turned out to be 87 µM; in [4], 47 µM; in assay [5] it was 107 µM.

For `CN(CCc1ccccc1)c1ccc([N+](=O)[O-])c2cccnc12`, the inhibition constant Ki was 175 µM in assay [12] and 350 µM in assay [4].

Turning to `CCN(CC)C(=O)C1CCCN(c2ccc([N+](=O)[O-])c3cccnc23)C1` (racemic), the inhibitory constant (Ki) in [3] was 117 µM; in assay [15] it was 105 µM; in [16], 36 µM; in assay [5] it was 155 µM.

For `Nc1c(O)cc(S(=O)(=O)O)c2ccccc12`, the inhibition entry in assay [9] was “inactive”.

As for `CN(CC#N)Cc1cc([N+](=O)[O-])c2cccnc2c1O`, the figures for the Ki in [3], in assay [4] and in assay [5] were 76 µM, 172 µM and 126 µM, respectively.

As for `O=[N+]([O-])c1ccc(NCc2ccccc2)c2ncccc12`, the Ki worked out at 127 µM in assay [3], 364 µM in assay [4] and 349 µM in assay [5].

As to `O=[N+]([O-])c1ccc(N2CCOCC2)c2ccccc12`, the Ki was found to be 125 µM in [3], 85 µM in [4] and 289 µM in assay [5].

On to `N#CCN(Cc1ccccc1)Cc1cc([N+](=O)[O-])c2cccnc2c1O`, for which the figures for the inhibition constant (Ki) in assay [12], in assay [15] and in assay [16] were 19 µM, 79 µM and 8 µM, respectively.

For `O=[N+]([O-])c1cc(CN2CCN(Cc3ccncc3)CC2)c(O)c2ncccc12`, the inhibition constant (Ki) was 94 µM in assay [3], 162 µM in [4] and 143 µM in assay [5].

On to `O=[N+]([O-])c1cc(CNCc2ccccc2)c(O)c2ncccc12`, for which the Ki was 58 µM in assay [3], 154 µM in assay [4] and 198 µM in assay [5].

`O=[N+]([O-])c1ccc(N2CCCC2)c2ncccc12`: the inhibition result in assay [10] was “inactive”.

As to `O=S(=O)(O)c1ccc(O)c2ccccc12`, the inhibition entry in assay [9] is “inactive”.

For the compound `Nc1ccc([N+](=O)[O-])c2ccccc12`, the figures for the inhibitory constant (Ki) in assay [3], in [4] and in [5] were 111 µM, 147 µM and 217 µM, respectively.
